Data as given in ChEMBL document CHEMBL1121848, “Inactivation of trypsin-like proteases by depsipeptides of p-guanidinobenzoic acid” (J Med Chem, 1981).

Assays:
[1] = system: Plasminogen; assay: Compound was evaluated for the reactivity in the inactivation of trypsin like enzyme plasmin
In short: (§1)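 Each enzyme (10^-6 to 10^-9 M final) was incubated at 25 °C with inhibitor dissolved in water (10^-3 to 10^-6 M final) in 50 mM Pipes, pH 7.0, with 200 mM NaCl. Loss of activity was treated as first-order to give k_app. Reactivity was k_app divided by inhibitor concentration.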

[2] = Second order rate constant was determined in the inactivation of HPK
In short: (§2)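 Trypsin or human plasma kallikrein (10^-6 to 10^-9 M final) was inactivated at 25 °C by ester in water (10^-3 to 10^-6 M final) in 50 mM Pipes, pH 7.0, with 200 mM NaCl. Activity decayed first-order. Individual constants k_2 (min⁻¹) and K_m (M) were resolved for each enzyme.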

[3] = molecular target: Urokinase-type plasminogen activator (Homo sapiens) (UniProt P00749); assay: Compound was evaluated for the reactivity in the inactivation of trypsin like Urokinase-type plasminogen activator; in short: as §1
[4] = molecular target: Acrosin (Sus scrofa) (UniProt P08001); assay: Compound was evaluated for the reactivity in the inactivation of trypsin like boar acrosin
Sequence of Acrosin (Sus scrofa) (P08001 whole entry, looked up): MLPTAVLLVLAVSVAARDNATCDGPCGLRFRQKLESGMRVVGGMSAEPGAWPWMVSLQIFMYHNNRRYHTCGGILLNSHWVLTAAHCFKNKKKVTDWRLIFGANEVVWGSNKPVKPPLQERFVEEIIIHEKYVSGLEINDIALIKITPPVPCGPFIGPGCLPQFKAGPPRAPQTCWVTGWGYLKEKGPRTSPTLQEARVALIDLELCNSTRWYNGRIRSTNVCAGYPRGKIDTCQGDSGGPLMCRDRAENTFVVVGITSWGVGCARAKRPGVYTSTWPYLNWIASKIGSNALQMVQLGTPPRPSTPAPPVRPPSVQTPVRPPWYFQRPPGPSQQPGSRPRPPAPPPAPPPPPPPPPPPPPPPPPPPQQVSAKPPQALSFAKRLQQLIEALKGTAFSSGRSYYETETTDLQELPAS

[5] = Compound was evaluated for the reactivity in the inactivation of trypsin like enzyme; in short: as §1
[6] = Second order rate constant was determined in the inactivation of trypsin; in short: as §2
[7] = molecular target: Plasma kallikrein (Homo sapiens) (UniProt P03952); assay: Compound was evaluated for the reactivity in the inactivation of trypsin like enzyme Human plasma Kallikrein
Sequence of Plasma kallikrein (Homo sapiens) (P03952 whole entry, looked up): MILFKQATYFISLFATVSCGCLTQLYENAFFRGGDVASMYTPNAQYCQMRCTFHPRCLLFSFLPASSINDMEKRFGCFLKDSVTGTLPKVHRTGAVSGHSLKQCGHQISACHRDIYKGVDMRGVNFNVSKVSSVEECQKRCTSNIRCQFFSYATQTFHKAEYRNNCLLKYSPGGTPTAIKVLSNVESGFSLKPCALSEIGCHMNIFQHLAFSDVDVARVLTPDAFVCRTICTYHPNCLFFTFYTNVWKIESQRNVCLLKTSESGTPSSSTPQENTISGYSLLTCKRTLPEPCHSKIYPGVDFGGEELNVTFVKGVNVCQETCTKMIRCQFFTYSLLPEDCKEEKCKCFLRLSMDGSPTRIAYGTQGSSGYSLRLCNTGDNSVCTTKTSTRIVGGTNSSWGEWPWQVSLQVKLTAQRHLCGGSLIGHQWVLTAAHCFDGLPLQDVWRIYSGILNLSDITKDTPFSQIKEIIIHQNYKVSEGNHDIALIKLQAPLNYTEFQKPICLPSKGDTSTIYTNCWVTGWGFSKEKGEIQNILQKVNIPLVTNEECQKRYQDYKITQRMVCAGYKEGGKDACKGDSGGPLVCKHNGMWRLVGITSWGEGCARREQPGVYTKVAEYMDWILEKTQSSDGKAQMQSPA

SMILES	Reactivity [1]	k2 [2]	Reactivity [3]	Reactivity [4]	Reactivity [5]	k2 [6]	Reactivity [7]
CC(=O)O.N=C(N)Nc1ccc(C(=O)OCC(N)=O)cc1	644	1.25 min⁻¹	300	117000	17000	0.523 min⁻¹	2800
CC(=O)O.C[C@H](NC(=O)COC(=O)c1ccc(NC(=N)N)cc1)C(=O)N[C@@H](Cc1ccccc1)C(N)=O	–	0.84 min⁻¹	–	–	13400	0.748 min⁻¹	1400
CC(=O)O.CCOC(=O)c1ccc(NC(=N)N)cc1	–	–	11	200000	259	1.89 min⁻¹	26
CC(=O)O.N=C(N)Nc1ccc(C(=O)OCC(=O)NC(Cc2ccccc2)C(N)=O)cc1 (centres undefined)	753	0.74 min⁻¹	21	207000	46000	3.24 min⁻¹	8600
CC(=O)O.CC(OC(=O)c1ccc(NC(=N)N)cc1)C(=O)NC(Cc1ccccc1)C(N)=O (centres undefined)	743	0.1 min⁻¹	32	–	14200	3.7 min⁻¹	3000
CC(=O)O.N=C(N)Nc1ccc(C(=O)OCC(=O)NCC(=O)NCC(N)=O)cc1	–	0.344 min⁻¹	–	–	10200	0.832 min⁻¹	2000
CC(=O)O.CC(C)C(NC(=O)COC(=O)c1ccc(NC(=N)N)cc1)C(N)=O (centres undefined)	441	0.87 min⁻¹	5	114000	11200	0.74 min⁻¹	2000
CC(=O)O.N=C(N)Nc1ccc(C(=O)OCC(=O)N[C@@H](Cc2ccccc2)C(=O)N2CCC[C@H]2C(N)=O)cc1	–	0.83 min⁻¹	–	–	32000	1.27 min⁻¹	2600
